Screening data as filed in PubChem BioAssay.
The list is not random: actives were taken first. Their share in the collection is about 3.8%.
NS3 helicase inh: inhibitors of Hepatitis C virus NS3 helicase; inhibition, % at 10.9 µM; NS3 helicase DNA unwinding, Cy5 molecular beacon fluorescence; hit rate 0.56% among 290,000; AID 1800;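 active = inhibition above the mean of all tested compounds plus 3 SD, set per campaign, cut at about 35% in these data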;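 note: 0% = DMSO wells and 100% = thioflavine S control wells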
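Compound dosing – single dose, 10.9 µM nominal final, DMSO 0.8% final · System – NS3 helicase fragment of HCV · Buffer or medium – MOPS pH 6.5, MgCl2, DTT, Tween20, BSA · Signal – Cy5 beacon fluorescence read at start and 1 h · Also added – annealed dual-labelled DNA beacon duplex, ATP-started · Schedule – 1 h at 25 °C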
HSF-1 act: increases HSF-1 driven luciferase reporter signal; AID 504408; hit rate 1.7% among 300,000; NIH3T3-HGL HSF-1 luciferase reporter, MG132, 8 h; 100% = twice DMSO control signal; activation, % at 9 µM;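 active = mean replicate activation of at least 50% with a set share of replicates each reaching 50%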;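 note: 0% = median of the neutral control wells and 100% = twice that signal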
Lipid droplet: hepatic lipid droplet formation modulation | AML12 mouse hepatocytes, oleate lipid droplets, BODIPY imaging | inhibition, % at 6.5 µM | hit rate 0.4% among 240,000 | AID 1656;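 active = lipid droplet intensity inhibited by at least 50%, with more than 500 cells counted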
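Test system: AML12 hepatocytes (mouse); reagent: oleate loading, 100 µM; dosing: one dose, 6.5 µM compound; incubation: overnight exposure; signal: fluorescence imaging, 20x objective, two fields per well; read-out basis: % inhibition of corrected integrated BODIPY droplet signal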
HSP90 inh: inhibitors of HSP90 luciferase refolding in rabbit reticulocyte lysate. AID 1789. inhibition, % at 5.6 µM. luciferase refolding luminescence, 3 h. hit rate 0.91% among 290,000;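 active = inhibition above the screen-wide mean plus 3 SD, computed separately per campaign, cut at about 16% in these data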;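 note: 0% = DMSO wells and 100% = 60 µM geldanamycin wells; inhibitors lower the luminescence because luciferase stays unfolded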
HSF1 inh: HSF1 inhibition; NIH3T3-HGL HSE-luciferase, MG132-induced, luminescence 8 h; stronger effect = lower value; activity change, negative = inhibition, % at 7.5 µM (by protocol); hit rate 0.77% among 300,000;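 active = more than half of replicate wells show activity change below -50%, luminescence cut by over half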;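 note: luciferase reports HSF-1 transcriptional activity via heat shock element; 0% = median of DMSO wells and -100% = zero luminescence signal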
NS3 hel confirm: HCV NS3 helicase inhibition, confirmation assay; shares compounds with NS3 helicase inh; hit rate 31% among 1,600; NS3 helicase DNA unwinding, Cy5 molecular beacon fluorescence; inhibition, % at 10.9 µM;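 active = inhibition above the mean of all tested compounds plus 3 SD, cutoff set per campaign, cut at about 36% in these data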
DNA FID counter: displaces DNA intercalator in HCV helicase counter-screen; shares compounds with NS3 helicase inh; DNA fluorescent intercalator displacement, fluorescence; inhibition, % at 7.9 µM; hit rate 4% among 1,600; AID 1945; in the data active = inhibition above about 37%;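 note: 0% = vehicle and 100% = reference compound; higher means more displacement of ethidium bromide from the DNA hairpin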
Active calls of the source: *; x = not tested or not shown.

SMILES | NS3 helicase inh | HSF-1 act | Lipid droplet | HSP90 inh | HSF1 inh | NS3 hel confirm | DNA FID counter
CC(CCC(=O)O)C1CCC2C3CCC4C[C@H](O)CCC4(C)C3CC(=O)C12C (some centres undefined) | 40.5* | -12.3 | 6.8 | 7.5 | 1.9 | -21.5 | -13.3
O=C(CSc1nnc(-c2ccccc2)o1)Nc1ccccc1F | 1.5 | 17.2 | x | 15.1 | 3.9 | x | x
Cc1cccc(-n2cc3c(=O)n(C)c(=O)n(C)c3c2)c1 | 6.2 | 0.9 | -10.5 | 3.0 | -5.9 | x | x
Cc1ccccc1-c1nc2cc(N)ccc2o1 | 0.5 | 11.8 | x | 6.7 | 20.7 | x | x
COc1cc(Br)c(-c2sc(Nc3ccccc3)n[n+]2-c2ccc(F)cc2)cc1OC | 45.3* | 7.2 | x | 0.0 | 2.2 | 12.7 | -5.0
CCCCC(NC(=O)Cc1c(C)c2cc3c4c(oc3cc2oc1=O)CCCC4)C(=O)O (centres undefined) | 40.5* | 3.2 | 13.8 | -3.5 | -6.8 | 51.5* | -12.4
CSC[C@@H]1NC(=S)N(c2ccc(C)cc2)C1=O | 36.4* | 11.3 | 0.5 | 2.0 | 7.5 | -12.0 | 16.9
COc1ccccc1N/C=C(\C#N)c1nc2ccccc2[nH]1 | 3.7 | -3.7 | -10.7 | 5.2 | 1.9 | x | x
O=C(c1ccc(Cl)cc1[N+](=O)[O-])N1CCOCC1 | -10.9 | 13.9 | -148.7 | 1.9 | -5.6 | x | x
O=C1NC(=S)S/C1=C\c1ccc(SCc2ccccc2)o1 | 47.2* | x | -2.5 | 3.0 | x | 80.7* | 22.1
CC1=C(C#N)C(=O)NC(=O)/C1=C\c1ccc(-c2ccc(C)cc2[N+](=O)[O-])o1 | 39.9* | 10.9 | -34.9 | 3.4 | -2.3 | 62.6* | 48.9*
O=C1OC(c2ccc(Br)cc2)=N/C1=C\c1ccco1 | 46.8* | -1.9 | 2.5 | 7.9 | 0.4 | -5.6 | 15.8
O=C(Nc1ccccc1)C1=C(O)CC(c2ccoc2)CC1=Nc1ccccc1 (centres undefined) | 41.2* | 86.0* | -1.8 | 3.9 | 68.2 | -6.7 | 9.7
CCOc1cc(/C=C2\C(=N)N3N=C(CC)SC3=NC2=O)ccc1OCCOc1ccc(NC(C)=O)cc1 | 53.8* | -5.4 | -3.4 | 0.7 | -11.8 | -18.8 | -10.4
Cc1cc(C(=O)CSc2nnnn2-c2ccccc2)c(C)n1-c1ccc2c(c1)OCO2 | 36.5* | 5.6 | 6.4 | 2.3 | -6.4 | 5.3 | -13.7
FC(F)(F)c1ccc(/C=N/N2CCN(Cc3cccc4ccccc34)CC2)cc1 | -1.0 | 4.8 | x | -0.8 | 1.8 | x | x
COc1ccc(OCc2cc(C(=O)NCCN3CCCc4ccccc43)no2)c(Cl)c1 | -35.1 | 3.5 | -7.5 | 0.1 | 8.9 | x | x
Fc1ccccc1/C=N/n1c(COc2ccccc2)n[nH]c1=S | 49.7* | -1.3 | x | 3.6 | 3.3 | 8.8 | -11.9
COCCn1c(=NC(=O)c2cc(-c3cccs3)nc3ccccc23)sc2cc(S(N)(=O)=O)ccc21 | 64.4* | 26.9 | 4.3 | -0.4 | 3.7 | -2.7 | -0.4
O=C(CCN1C(=O)/C(=C/c2ccccc2)SC1=S)Nc1ccccn1 | 35.4 | 3.8 | -18.3 | -1.0 | 7.8 | x | x
C=CCOc1c(Cl)cc(CNc2ccc(N(C)C)cc2)cc1OC | 50.9* | -29.6 | x | 0.1 | -25.6 | 23.3 | 21.2
COc1cc2c(cc1OC)C(C(=O)NC(C)c1ccccc1)CC(=O)N2 (centres undefined) | -1.8 | -0.1 | 3.2 | 1.3 | -11.1 | x | x
Cc1ccc(S(=O)(=O)N2CCN(C(=O)CC(C)n3nc(C)c(Cl)c3C)CC2)cc1 (centres undefined) | -11.7 | 2.2 | 7.9 | -5.7 | 4.9 | x | x
COc1ccccc1CCC(=O)OCC(=O)c1c(N)n(CC(C)C)c(=O)n(C)c1=O | x | -9.6 | x | x | -8.8 | x | x
CCOC(=O)CNC(=O)N1CCCC(N(C)CCc2ccccc2)C1 (centres undefined) | 3.9 | -1.8 | -5.5 | -0.7 | -9.7 | x | x
COc1ccc(-n2ccc(=O)c(C(=O)O)n2)c(OC)c1 | -26.0 | -6.6 | 8.7 | -3.7 | -2.2 | x | x
CNc1ccccc1C(C)(C)c1cc(-c2ccco2)n[nH]1 | 40.7* | 12.3 | x | -0.2 | 13.7 | -9.5 | -27.1
COC(=O)c1c(C)oc2ccc(N(C(=O)c3ccncc3)S(=O)(=O)c3ccc4ccccc4c3)cc12 | -20.9 | 3.7 | -5.8 | 2.8 | -1.7 | x | x
CCN(CC)c1ccc(S(=O)(=O)Nc2cc(Cl)ccc2Cl)cc1NC(=S)NC(=O)C1CCCC1 | 58.4* | 33.0 | -20.2 | 11.2 | 3.3 | 23.3 | -8.9
